Laboratory results as given in ChEMBL document CHEMBL1126715, “Synthesis and tissue distribution of (m-[125I]iodobenzyl)trozamicol ([125I]MIBT): potential radioligand for mapping central cholinergic innervation” (J Med Chem, 1993).

Legend:
[1] = species on record: Rattus norvegicus; test: Ratio of tissue distribution between rat brain and blood after 30 min; type: ADME, organism-based; details: 0.5 h
How it was run: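 Male Wistar rats (200-350 g) under ether anesthesia, iv radiotracer (3-5 μCi in 0.1 mL 50% aqueous ethanol). At 5, 30, 60, 180 min blood taken by cardiac puncture, animal killed by cardiectomy; organs weighed, γ-counted against 1:100 injected-dose dilution; % injected dose/g tissue; brain/blood ratio.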

[2] = species on record: Rattus norvegicus; test: Ratio of regional kinetics between rat brain caudate and cerebellum at 30 minutes; type: ADME, organism-based; details: in vivo, 0.5 h
How it was run: (§1)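 Male Wistar rats (n = 4/group) under ether anesthesia, iv (+)-[125I]MIBT (2 μCi in 100 μL 50% aqueous EtOH); killed at 30, 120, 180 min. Brains partially frozen, dissected into striatum, cerebellum, cortex and remainder; radioactivity counted, % dose/g vs injected-dose dilutions; caudate/cortex and caudate/cerebellum ratios.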

[3] = species on record: Rattus norvegicus; test: Tissue distribution in rat blood after 60 minutes (n=3); type: ADME, organism-based; details: in vivo, 1 h
How it was run: (§2)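 Male Wistar rats (200-350 g) under ether, iv [125I]tracer (3-5 μCi in 0.1 mL 50% aqueous EtOH). At 5, 30, 60 or 180 min, blood taken by cardiac puncture and the rat killed by cardiectomy. Organs weighed and γ-counted against 1:100 dilutions of the injected dose; results in % injected dose/g, with range.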

[4] = species on record: Rattus norvegicus; test: Tissue distribution in rat liver after 60 minutes (n=3); type: ADME, organism-based; details: in vivo, 1 h
How it was run: (§3)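 Male Wistar rats (200-350 g) under ether anesthesia; radiotracer (3-5 μCi in 0.1 mL 50% aqueous ethanol) given iv. At 5, 30, 60 and 180 min, blood was drawn by cardiac puncture and animals were killed by cardiectomy. Organs were weighed and γ-counted against a 1:100 dilution of the injected dose. Results are given as % injected dose/g tissue; ratios are taken between tissue levels.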

[5] = Ratio of tissue distribution between rat heart and blood after 120 min; type: ADME, organism-based
[6] = species on record: Rattus norvegicus; test: Ratio of tissue distribution between rat brain and blood after 60 min; type: ADME, organism-based; details: 1 h; how it was run: as §3
[7] = species on record: Rattus norvegicus; test: Effect of vesamicol on the accumulation in rat brain [0.51 (0.45-0.66)]; type: ADME, organism-based; details: in vivo
How it was run: (§4)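 Male Wistar rats (n = 4/group) given iv vehicle (100 μL 50% aqueous EtOH) or dl-vesamicol (1.01 μmol/kg); 15 min later iv radiotracer (2.0 μCi in 100 μL 50% aqueous EtOH); killed 30 min post-tracer. Blood by cardiac puncture, organs weighed and γ-counted vs 1:100 injected-dose dilution; % dose/g tissue (range); tissue/blood ratios.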

[8] = species on record: Rattus norvegicus; test: Effect of vesamicol on the accumulation in rat thyroid [1.77 (1.47-1.93)]; type: ADME, organism-based, Thyroid gland; details: in vivo
How it was run: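 Male Wistar rats. Pretreatment at t = 0 was iv vehicle (50% aqueous EtOH) or iv dl-vesamicol (1.01 μmol/kg). At 15 min, iv [125I]tracer (2.0 μCi in 100 μL 50% aqueous EtOH) was given; rats were killed 30 min later. Tissues were weighed and γ-counted, and values expressed as % injected dose/g; n = 4 per group.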

[9] = species on record: Rattus norvegicus; test: Tissue distribution in rat spleen after 60 minutes (n=3); type: ADME, organism-based; details: in vivo, 1 h; how it was run: as §3
[10] = species on record: Rattus norvegicus; test: Effect of haloperidol on the regional distribution of compound in the rat brain caudate-putamen (n=4) [0.75 (0.60-0.85)]; type: ADME, organism-based; details: in vivo
[11] = species on record: Rattus norvegicus; test: Ratio of tissue distribution between rat heart and blood after 60 min; type: ADME, organism-based; details: other tissue, 1 h; how it was run: as §3
[12] = species on record: Rattus norvegicus; test: Tissue distribution in rat blood after 5 minutes (n=3); type: ADME, organism-based; details: in vivo; how it was run: as §3
[13] = species on record: Rattus norvegicus; test: Tissue distribution in rrat heart after 60 minutes (n=3); type: ADME, organism-based; details: in vivo, 1 h; how it was run: as §3
[14] = species on record: Rattus norvegicus; test: Effect of 4-aminobenzovesamicol on the regional distribution of compound in the rat brain cortex (n=4) [0.23 (0.19-0.25)]; type: ADME, organism-based; details: in vivo
[15] = species on record: Rattus norvegicus; test: Tissue distribution in rat lung after 5 minutes (n=3); type: ADME, organism-based; details: in vivo; how it was run: as §3
[16] = species on record: Rattus norvegicus; test: Effect of vesamicol on the accumulation in rat spleen [0.97 (0.89-1.04)]; type: ADME, organism-based; details: in vivo; how it was run: as §4
[17] = species on record: Rattus norvegicus; test: Effect of 4-aminobenzovesamicol on the regional distribution of compound in the remainder of rat brain (n=4) [0.21 (0.17-0.23)]; type: ADME, organism-based; details: in vivo
[18] = species on record: Rattus norvegicus; test: Effect of vesamicol on the accumulation in rat blood [0.05 (0.04-0.06)]; type: ADME, organism-based; details: in vivo; how it was run: as §4
[19] = species on record: Rattus norvegicus; test: Regional kinetics in the remainder of rat brain at 180 minutes; type: ADME, organism-based; details: in vivo, 3 h
How it was run: (§5)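 Male Wistar rats (n = 4 per time point) under ether received (+)-radiotracer iv (2 μCi in 100 μL 50% aqueous EtOH). They were killed at 30, 120 or 180 min. Brains were partially frozen and dissected into striatum, cerebellum, cortex and remainder. Regions were γ-counted against injected-dose dilutions and expressed as % injected dose/g tissue.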

[20] = species on record: Rattus norvegicus; test: Regional kinetics in the remainder of rat brain at 30 minutes; type: ADME, organism-based; details: in vivo, 0.5 h; how it was run: as §5
[21] = species on record: Rattus norvegicus; test: Tissue distribution in rat thyroid after 5 minutes (n=3); type: ADME, organism-based, Thyroid gland; details: in vivo; how it was run: as §2
[22] = species on record: Rattus norvegicus; test: Ratio of regional kinetics between rat brain caudate and cerebellum at 180 minutes; type: ADME, organism-based; details: in vivo, 3 h; how it was run: as §1
[23] = species on record: Rattus norvegicus; test: Ratio of regional kinetics between rat brain caudate and cortex at 180 minutes; type: ADME, organism-based; details: in vivo, 3 h; how it was run: as §1
[24] = species on record: Rattus norvegicus; test: Tissue distribution in rat spleen after 5 minutes (n=3); type: ADME, organism-based; details: in vivo; how it was run: as §2
[25] = species on record: Rattus norvegicus; test: Effect of vesamicol on the accumulation in rat lung [1.56 (1.28-1.90)]; type: ADME, organism-based; details: in vivo; how it was run: as §4
[26] = species on record: Rattus norvegicus; test: Tissue distribution in rat brain after 60 minutes (n=3); type: ADME, organism-based; details: in vivo, 1 h; how it was run: as §3
[27] = species on record: Rattus norvegicus; test: Tissue distribution in rat blood after 30 minutes (n=3); type: ADME, organism-based; details: in vivo, 0.5 h; how it was run: as §3
[28] = species on record: Rattus norvegicus; test: Tissue distribution in rat thyroid after 30 minutes (n=3); type: ADME, organism-based, Thyroid gland; details: in vivo, 0.5 h; how it was run: as §3
[29] = species on record: Rattus norvegicus; test: Tissue distribution in rat muscle after 60 minutes (n=3); type: ADME, organism-based; details: in vivo, 1 h; how it was run: as §2
[30] = species on record: Rattus norvegicus; test: Tissue distribution in rat liver after 30 minutes (n=3); type: ADME, organism-based; details: in vivo, 0.5 h; how it was run: as §3
[31] = species on record: Rattus norvegicus; test: Regional kinetics in the rat brain cortex at 30 minutes; type: ADME, organism-based; details: in vivo, 0.5 h
How it was run: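 Male Wistar rats under ether anaesthesia, iv (+)-[125I]tracer (2 μCi in 100 μL 50% aqueous EtOH); killed at 30, 120 or 180 min. Brains partially frozen and dissected into striatum, cerebellum, cortex and remainder, then counted for radioactivity. Results are % injected dose/g, calculated against counted dilutions of the injected dose.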

[32] = species on record: Rattus norvegicus; test: Ratio of regional kinetics between rat brain caudate and cortex at 120 minutes; type: ADME, organism-based; details: in vivo, 2 h; how it was run: as §1
[33] = species on record: Rattus norvegicus; test: Regional kinetics in the rat brain caudate-putamen at 30 minutes; type: ADME, organism-based; details: in vivo, 0.5 h; how it was run: as §5
[34] = species on record: Rattus norvegicus; test: Tissue distribution in rat thyroid after 60 minutes (n=3); type: ADME, organism-based, Thyroid gland; details: in vivo, 1 h; how it was run: as §3
[35] = species on record: Rattus norvegicus; test: Ratio of regional kinetics between rat brain caudate and cortex at 30 minutes; type: ADME, organism-based; details: in vivo, 0.5 h; how it was run: as §1
[36] = species on record: Rattus norvegicus; test: Effect of vesamicol on the accumulation in rat gonads [0.15 (0.14-0.15)]; type: ADME, organism-based; details: in vivo; how it was run: as §4
[37] = species on record: Rattus norvegicus; test: Tissue distribution in rat liver after 180 minutes (n=3); type: ADME, organism-based; details: in vivo, 3 h; how it was run: as §2
[38] = species on record: Rattus norvegicus; test: Ratio of effect haloperidol on regional distribution between rat brain caudate and cortex; type: ADME, organism-based; details: in vivo
[39] = species on record: Rattus norvegicus; test: Tissue distribution in rat liver after 5 minutes (n=3); type: ADME, organism-based; details: in vivo; how it was run: as §2
[40] = species on record: Rattus norvegicus; test: Ratio of effect 4-aminobenzovesamicol on regional distribution between rat brain caudate and cortex; type: ADME, organism-based; details: in vivo
[41] = species on record: Rattus norvegicus; test: Regional kinetics in the rat cerebellum at 180 minutes; type: ADME, organism-based; details: in vivo, 3 h; how it was run: as §5
[42] = species on record: Rattus norvegicus; test: Tissue distribution in rat brain after 5 minutes (n=3); type: ADME, organism-based; details: in vivo; how it was run: as §3
[43] = species on record: Rattus norvegicus; test: Effect of haloperidol on the regional distribution of compound in the remainder of rat brain (n=4) [0.33 (0.28-0.40)]; type: ADME, organism-based; details: in vivo
[44] = species on record: Rattus norvegicus; test: Tissue distribution in rat kidney after 30 minutes (n=3); type: ADME, organism-based; details: in vivo, 0.5 h; how it was run: as §3

Question: What does the source list for `O[C@@H]1CCN(Cc2cccc([125I])c2)C[C@H]1N1CCC(c2ccccc2)CC1` (stereo in doubt; (+))?
Answer: Ratio [1]: 3.18; Ratio [2]: 1.2; Dose/g [3]: 0.09%; Dose/g [4]: 1.91%; Kp at 2 h [5]: 1.6; Ratio [6]: 3.08; Dose/g [7]: 0.3%; Dose/g [8]: 2.02%; Dose/g [9]: 0.86%; Dose/g [10]: 0.99%; Ratio [11]: 1.7; Dose/g [12]: 0.24%; Dose/g [13]: 0.15%; Dose/g [14]: 0.15%; Dose/g [15]: 3.67%; Dose/g [16]: 0.97%; Dose/g [17]: 0.15%; Dose/g [18]: 0.05%; Dose/g [19]: 0.25%; Dose/g [20]: 0.59%; Dose/g [21]: 1.6%; Ratio [22]: 2.95; Ratio [23]: 1.93; Dose/g [24]: 0.76%; Dose/g [25]: 1.59%; Dose/g [26]: 0.27%; Dose/g [27]: 0.12%; Dose/g [28]: 2.33%; Dose/g [29]: 0.11%; Dose/g [30]: 2.18%; Dose/g [31]: 0.65%; Ratio [32]: 1.68; Dose/g [33]: 0.64%; Dose/g [34]: 4.59%; Ratio [35]: 0.98; Dose/g [36]: 0.15%; Dose/g [37]: 1.18%; Ratio [38]: 4.82; Dose/g [39]: 1.6%; Ratio [40]: 1.57; Dose/g [41]: 0.17%; Dose/g [42]: 0.57%; Dose/g [43]: 0.17%; Dose/g [44]: 1.32%
